Hits are enriched below; roughly 3.5% of the tested compounds scored in any of these assays.
MrgX1 allo act: allosterically activates human MrgX1 receptor signaling; MrgX1-HEK293, Fluo-4 calcium flux, FDSS; hits give high values; B-score at 10 µM; actives 0.63% (n = 310,000);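 active = plate-corrected calcium response at least 3 library SD above typical, normal starting fluorescence, not activating the receptor alone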;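 also: compound read alongside a low EC10 to EC30 dose of BAM8-22 agonist; peak minus trough fluorescence over baseline measured at the second addition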
Target sequence (Q96LB2 whole entry, looked up): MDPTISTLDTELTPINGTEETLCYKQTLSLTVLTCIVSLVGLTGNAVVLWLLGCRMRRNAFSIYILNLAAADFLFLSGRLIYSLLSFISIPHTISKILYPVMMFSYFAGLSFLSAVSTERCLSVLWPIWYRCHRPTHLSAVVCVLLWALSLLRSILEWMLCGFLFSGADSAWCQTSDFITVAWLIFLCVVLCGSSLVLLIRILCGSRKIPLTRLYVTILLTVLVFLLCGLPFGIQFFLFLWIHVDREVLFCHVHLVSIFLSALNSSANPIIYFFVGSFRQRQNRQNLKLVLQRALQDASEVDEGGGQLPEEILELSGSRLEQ
RGS4 pot: RGS4 potentiation or activation. HEK293 M3R/inducible RGS4, carbachol calcium flux Fluo4; hits give low values. B-score at 10 µM. actives 0.92% (n = 310,000). AID 463111;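 active = B-score of the integrated calcium signal more than 4 SD below the library mean, with starting fluorescence not abnormally high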;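 also: negative B-score means reduced calcium response which marks RGS4 activation or potentiation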
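Detection: kinetic calcium fluorescence imaging with Fluo4-AM dye, 2 µM / Material: HEK293 cells with stable M3R and inducible RGS4 / Schedule: recording 10 s baseline at 1 Hz, 100 s post-agonist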
MrgX1 antag: antagonists of human MrgX1 receptor; Q96LB2; B-score at 10 µM; MRGX1-HEK293 calcium flux, Fluo-4, BAM8-22 antagonism; hits give low values; AID 588676; actives 1.3% (n = 310,000);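 active = calcium-response B-score plate-corrected more than 3 library SD below zero, starting fluorescence within 5 deviations, no agonist response on first addition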;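 also: peak minus trough fluorescence over baseline after final BAM8-22 challenge near maximal dose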
RGS4 block: human RGS4 inhibition; HEK293 M3R/RGS4 inducible, Fluo-4 calcium flux; hits give high values; triggered by carbachol at its EC20; B-score at 10 µM; P49798; actives 0.45% (n = 310,000);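 active = B-score, a plate-corrected calcium signal, over three deviations above library mean, with baseline fluorescence within five deviations of library mean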;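 also: RGS4 expression induced by doxycycline in cells with stable M3 receptor; B-score is computed from the integrated fluorescence ratio over baseline after carbachol; higher B-score means a larger calcium signal and so more RGS4 inhibition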
Target sequence (P49798 whole entry, looked up): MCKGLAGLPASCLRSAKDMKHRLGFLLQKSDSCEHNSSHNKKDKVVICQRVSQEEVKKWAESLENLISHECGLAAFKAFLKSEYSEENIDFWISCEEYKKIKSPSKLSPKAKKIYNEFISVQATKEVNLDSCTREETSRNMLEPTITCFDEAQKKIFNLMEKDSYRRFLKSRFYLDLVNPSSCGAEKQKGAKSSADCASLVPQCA
MrgX1 agonist: human MrgX1 receptor agonism, primary screen; B-score at 10 µM; AID 588627; actives 0.44% (n = 310,000); Q96LB2; MrgX1-HEK293 cells, Fluo-4 calcium fluorescence, agonist mode; hits give high values;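 active = calcium response B-score plate-corrected fluorescence ratio at least 3 library SD, with starting fluorescence B-score inside 5 SD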
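Material: HEK293 cells stably expressing human MrgX1 receptor | Quantity: 15,000 cells per well | Times: Cells plated overnight, dye loaded 0.5 h 37 °C, 0.5 h room temperature | Measured by: Kinetic Fluo-4 NW fluorescence of intracellular calcium | Control set: Positive and negative controls per plate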
MrgX1 antag conf: reconfirmed antagonist of human MrgX1 receptor signaling | remaining BAM8-22 calcium response % of control (hits give low values), % at 10 µM | MrgX1-HEK293, BAM8-22 calcium flux, Fluo-4; hits give low values | actives 19% (n = 2,300) | AID 602420 | shares compounds with MrgX1 antag;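 active = remaining agonist calcium response no higher than 100% minus 3 SD of agonist-only control wells, with starting fluorescence near control levels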;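 also: agonist BAM8-22 given at a near maximal EC90 to ECmax level; peak minus minimum fluorescence divided by baseline after agonist addition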
HEK293 Ca flux: activity in parental HEK293 cells lacking MrgX1 | Fluo-4 calcium fluorescence, FDSS | AID 624111 | shares compounds with MrgX1 antag | fluorescence ratio F(max-min)/F0 at 10 µM | actives 2% (n = 4,000);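 active = duplicate-averaged calcium fluorescence ratio at least three times the standard deviation of buffer wells, a nonspecific response in parental cells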
HEK293 Ca counter: MrgX1 allosteric activator counter-screen hit in parental HEK293 cells; shares compounds with MrgX1 antag; parental HEK293 calcium flux, Fluo-4 fluorescence ratio; hits give high values; fluorescence ratio F(max-min)/F0 at 10 µM; actives 0.4% (n = 4,000); AID 624114;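 active = calcium fluorescence ratio, averaged over duplicates, at least 3 SD of the buffer-well ratio, meaning a nonspecific response in receptor-free cells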;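 also: untransfected parental HEK293 lacking MrgX1 used as counterscreen for MrgX1 allosteric activators; fluorescence change taken during the second addition on a kinetic imager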
HEK293 Ca cntr2: counter-screen for MrgX1 activators: effect in parental HEK293 cells; shares compounds with MrgX1 antag; Fluo-4 calcium fluorescence (FDSS); hits give high values; fluorescence ratio F(max-min)/F0 at 10 µM; actives 8.7% (n = 4,000); AID 624115;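 active = calcium fluorescence ratio at least three times the spread of buffer wells, meaning a non-specific response in parental cells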
* marks the source's active call; other numbers are inactive results; i = inactive; nt = no result shown.

SMILES	MrgX1 allo act	RGS4 pot	MrgX1 antag	RGS4 block	MrgX1 agonist	MrgX1 antag conf	HEK293 Ca flux	HEK293 Ca counter	HEK293 Ca cntr2
O=C1OCCC1Sc1nnc(-c2cccc(Br)c2)o1 (stereo not given)	i	i	-5.1*	i	i	i	i	i	i
CCCN=C1N/C(=C\c2ccco2)C(=O)N1c1ccccc1	i	i	i	i	i	nt	nt	nt	nt
COc1ccc(OC)c(N(CC(=O)N2CCCCC2)S(=O)(=O)c2ccc(OC)c(OC)c2)c1	i	i	i	i	i	nt	nt	nt	nt
O=C1CC(N2CCC(O)(c3ccc(Br)cc3)CC2)C(=O)N1c1ccc(Cl)cc1 (stereo not given)	i	i	-6.5*	i	i	i	i	i	i
Cc1cccc(C)c1NC(=O)C1NC(=O)CC1c1ccccc1 (stereo not given)	i	i	-9.5*	i	i	i	i	i	i
COc1cc2nc(Nc3ccc(F)cc3)nc(N)c2cc1OC	i	i	-6.1*	i	i	66%*	i	i	i
Cc1ccc(NC(=O)Cn2cnc3c(nnn3Cc3ccc(F)cc3)c2=O)cc1	i	i	i	i	i	nt	nt	nt	nt
Cc1cccc(-n2ncc3c(NCc4ccccc4)ncnc32)c1	i	i	i	i	i	nt	nt	nt	nt
CCNc1nc(NCC)n2c(SCC(=O)Nc3ccccc3Cl)nnc2n1	i	i	-8.6*	i	i	i	i	i	i
CN1CCN(C(=O)C2CCCN(S(=O)(=O)c3ccc(Cl)cc3)C2)CC1 (stereo not given)	i	i	i	i	i	nt	nt	nt	nt
CC(C)c1ccc(O)c(NC(=O)c2cncc(Br)c2)c1	i	i	-7.8*	i	i	i	i	i	i
Cc1nc2c(ccc3nc(NC(=O)c4ccc5c(c4)OCCO5)sc32)s1	i	i	-10*	i	i	79%*	i	i	i
C=CCNC(=O)/C(=C/c1cccc([N+](=O)[O-])c1)NC(=O)c1ccccc1	i	i	i	i	i	nt	nt	nt	nt
CCN(CC)c1ccc(C(=O)NC(=S)N2CCN(Cc3ccc4c(c3)OCO4)CC2)cc1	i	i	-5.1*	i	i	i	i	i	i
Cc1cc(Nc2ccccc2)n(-c2ccc(C(=O)O)cc2)n1	i	i	-4.5*	i	i	i	i	i	i
Cc1oc(-c2ccccc2)nc1C(=O)Nc1nccs1	i	i	-5.7*	i	i	i	i	i	i
CC(=O)Nc1c(O)n(C)c2ccccc12	i	i	i	i	i	nt	nt	nt	nt
COc1ccc(OC)c(Nc2nc3nonc3nc2N2CCCC(C)C2)c1 (stereo not given)	i	i	-5.5*	i	i	i	i	i	i
O=C(O)CNC(=O)C(CS)Cc1ccccc1 (stereo not given)	i	nt	-8.6*	nt	i	i	i	i	i
Cc1occc1-c1nnc(SCC(=O)O)n1-c1ccccc1	i	i	i	i	i	nt	nt	nt	nt
CCc1ccc(NC(=S)N2CCN(S(=O)(=O)c3ccccc3)CC2)cc1	i	i	i	i	i	nt	nt	nt	nt
Oc1cc(O)cc(-c2cc3ccc(O)cc3o2)c1	i	i	-6*	i	i	i	i	i	i
O=C(NS(=O)(=O)c1ccc(Cl)cc1)c1ccccc1	i	i	-4.9*	i	i	i	i	i	i
Cc1c(Cl)cccc1NC(=O)Nc1cc(C(C)(C)C)on1	i	i	i	i	i	nt	nt	nt	nt
Cc1nc(N2CCCCCC2)c2ccccc2n1	i	i	-4.7*	i	i	i	i	i	i
SMILES	MrgX1 allo act	RGS4 pot	MrgX1 antag	RGS4 block	MrgX1 agonist	MrgX1 antag conf	HEK293 Ca flux	HEK293 Ca counter	HEK293 Ca cntr2
Cc1ccc(OC(C)C(=O)Nc2ccncc2)cc1C (stereo not given)	i	i	i	i	i	nt	nt	nt	nt
CCN(CC)S(=O)(=O)c1ccc(NC2c3ncccc3C(=O)N2Cc2ccccc2)cc1 (stereo not given)	i	i	-9.3*	i	i	i	i	i	i
COc1ccc(NC(=O)c2ccc(Cl)c(S(=O)(=O)N3CCc4ccccc4C3)c2)cn1	i	i	-5.5*	i	i	38%*	i	i	i
O=C(CCN1C(=O)/C(=C\c2cccc(Br)c2)SC1=S)N1CCOCC1	i	i	i	i	i	nt	nt	nt	nt
N=C1/C(=C\c2ccc(SCc3ccccc3)o2)C(=O)N=C2SC(CC(=O)N3CCOCC3)=NN12	i	i	i	i	i	nt	nt	nt	nt
COc1ccc(OCC(=O)N2CCc3c([nH]c4ccccc34)C2c2ccccn2)cc1 (stereo not given)	i	i	-6.4*	i	i	i	i	i	i
Cc1cc(C)n(CCC(=O)N2CCN(S(=O)(=O)c3ccccc3)CC2)n1	i	i	i	i	i	nt	nt	nt	nt
COc1ccc(OC)c(S(=O)(=O)N2CCCC(C(=O)NCc3ccncc3)C2)c1 (stereo not given)	i	i	i	i	i	nt	nt	nt	nt
CC(=O)C(/C=N/c1cc(-c2ccc(C)cc2)nn1-c1ccccc1)=C(\C)O	i	i	i	i	i	nt	nt	nt	nt
Nc1nc(N2CCN(c3ccccc3)CC2)n[nH]1	i	i	-5.7*	i	i	i	i	i	i
CC(=O)Nc1ccc(NC(=O)C2CCN(C(=O)c3cccs3)CC2)cc1	i	i	i	i	i	nt	nt	nt	nt
CN1C(=O)CC(C(=O)O)SC1=Nc1cccc(C(F)(F)F)c1 (stereo not given)	i	i	i	i	i	nt	nt	nt	nt
O=C(CSCc1cc(=O)n2nc(C3CC3)sc2n1)Nc1ccccc1Cl	i	i	i	i	i	nt	nt	nt	nt
COc1ccccc1C(=O)NC1CCCCCCC1	i	i	-11*	i	i	i	i	i	i

Assay outcomes as filed in PubChem.
